Data reported in ChEMBL document CHEMBL1123482, “Synthesis and dopaminergic activity of some halogenated mono- and dihydroxylated 2-aminotetralins” (1986).
Calls of active or inactive are those of the source. The rule behind the calls is not given here.

How the values were obtained:
[1] = biological target: D(2) dopamine receptor (Bos taurus) (UniProt P20288); assay: Affinity for Dopamine receptor D2 was evaluated from the ability to displace [3H]spiroperidol from homogenized bovine pituitary
Outline: (§1)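 Bovine anterior pituitary homogenate with [3H]spiroperidol ~0.25 nM. Screened at 10^-5 and 10^-7 M; where displacement was 50% or more, IC50 was determined. KBind = IC50/(1 + L/KD), spiroperidol KD 0.3 nM.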

[2] = biological target: D(1A) dopamine receptor (Rattus norvegicus) (UniProt P18901); assay: Affinity for Dopamine receptor D1 binding sites was evaluated in a test involving displacement of [3H]- fenoldopam in rat striatum; type: tissue-based
[3] = biological target: D(1A) dopamine receptor (Rattus norvegicus) (UniProt P18901); assay: Stimulation of dopamine-sensitive rat caudate adenylate cyclase or antagonism of dopamine stimulus as measure of D1 efficacy; No stimulation; type: functional
[4] = biological target: D(1A) dopamine receptor (Rattus norvegicus) (UniProt P18901); assay: The ability of a compound to stimulate dopamine-sensitive rat caudate adenylate cyclase or to antagonise the stimulant of dopamine was used as measure of D1 efficacy; type: functional
[5] = biological target: D(2) dopamine receptor (Bos taurus) (UniProt P20288); assay: Affinity for Dopamine receptor D2 was evaluated from the ability to displace [3H]spiroperidol from homogenized bovine uM; conditions: concentration not given here; outline: as §1
Oryctolagus cuniculus [6] = organism: Oryctolagus cuniculus; assay: The D2 efficacy was evaluated in isolated perfused rabbit ear artery test; No response at 1 uM; type: functional
Outline: (§2)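 Isolated perfused rabbit ear artery given brief intermittent nerve stimulation; concentration-dependent inhibition of the constrictor response measured. EC50 is the concentration giving 50% inhibition of constriction. Antagonist KB values for (S)-sulpiride determined by the Furchgott method, in nM.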

Oryctolagus cuniculus [7] = organism: Oryctolagus cuniculus; assay: The D2 efficacy was evaluated in isolated perfused rabbit ear artery test; type: functional; conditions: read-out: ED50 (the source's name); outline: as §2

Sequence of D(1A) dopamine receptor (Rattus norvegicus) (P18901 whole entry): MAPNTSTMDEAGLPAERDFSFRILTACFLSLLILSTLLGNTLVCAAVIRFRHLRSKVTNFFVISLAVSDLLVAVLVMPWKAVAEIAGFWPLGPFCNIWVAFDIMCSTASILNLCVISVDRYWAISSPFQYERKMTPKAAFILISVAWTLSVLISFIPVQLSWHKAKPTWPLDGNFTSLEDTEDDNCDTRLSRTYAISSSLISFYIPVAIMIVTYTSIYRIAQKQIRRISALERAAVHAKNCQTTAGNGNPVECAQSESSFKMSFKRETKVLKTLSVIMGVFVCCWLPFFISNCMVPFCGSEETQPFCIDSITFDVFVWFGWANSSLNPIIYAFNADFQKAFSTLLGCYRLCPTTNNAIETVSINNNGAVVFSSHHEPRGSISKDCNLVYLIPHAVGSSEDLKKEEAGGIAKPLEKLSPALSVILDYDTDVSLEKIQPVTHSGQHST
Sequence of D(2) dopamine receptor (Bos taurus) (P20288 whole entry, the tested form may be a part): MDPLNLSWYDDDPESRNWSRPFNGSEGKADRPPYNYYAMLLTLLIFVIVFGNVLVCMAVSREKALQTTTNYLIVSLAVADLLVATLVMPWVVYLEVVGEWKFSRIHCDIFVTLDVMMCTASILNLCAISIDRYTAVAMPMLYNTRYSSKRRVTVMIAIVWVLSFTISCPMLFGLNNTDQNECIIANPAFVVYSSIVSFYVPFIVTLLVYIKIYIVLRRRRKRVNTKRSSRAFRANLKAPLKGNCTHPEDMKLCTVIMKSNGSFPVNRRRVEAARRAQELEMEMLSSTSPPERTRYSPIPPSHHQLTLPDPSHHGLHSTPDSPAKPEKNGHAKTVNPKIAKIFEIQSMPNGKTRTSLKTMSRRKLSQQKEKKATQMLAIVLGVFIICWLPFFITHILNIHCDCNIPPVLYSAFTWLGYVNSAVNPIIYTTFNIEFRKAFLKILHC

## CN(C)C1CCc2cc(Cl)c(O)cc2C1 (stereo not drawn)
[1]
  K Bind: 1.55 µM
[2]
  K Bind: 2.63 µM
[3]
  ED50: inactive

## NC1CCc2c(ccc(O)c2Cl)C1 (stereo not drawn)
[1]
  K Bind: 11.6 µM
[2]
  K Bind: > 10 µM

## CN(C)C1CCc2cc(O)c(Cl)cc2C1 (stereo not drawn)
[1]
  K Bind: 0.09 µM
[2]
  K Bind: 2.3 µM
[3]
  ED50: inactive

## CCCN(CCC)C1CCc2cc(Cl)c(O)cc2C1 (stereo not drawn)
[1]
  K Bind: 1.63 µM
[2]
  K Bind: 4.71 µM
[3]
  ED50: inactive

## NCCc1ccc(O)c(O)c1
[4]
  ED50: 3500 nM

## Oc1ccc(CCNC2CCc3cc(O)c(O)c(Cl)c3C2)cc1 (stereo not drawn)
[1]
  K Bind: 0.41 µM
[2]
  K Bind: 0.145 µM

## NC1CCc2cc(O)c(Cl)cc2C1 (stereo not drawn)
[1]
  K Bind: 4.47 µM
[2]
  K Bind: 1.97 µM
[3]
  ED50: inactive

## CCCN(CCC)C1CCc2cc(F)c(O)cc2C1 (stereo not drawn)
[1]
  K Bind: 0.43 µM
[2]
  K Bind: 1.74 µM

## NC1CCc2cc(F)c(O)cc2C1 (stereo not drawn)
[1]
  K Bind: 0.66 µM
[2]
  K Bind: 0.37 µM

## NC1CCc2cc(Cl)c(O)c(Cl)c2C1 (stereo not drawn)
[5]
  inhibition: 30%
[2]
  K Bind: 2.97 µM

## CN(C)C1CCc2cc(F)c(O)cc2C1 (stereo not drawn)
[1]
  K Bind: 0.47 µM
[2]
  K Bind: 0.76 µM

## NC1CCc2c(cc(O)c(O)c2F)C1 (stereo not drawn)
[1]
  K Bind: 0.52 µM
[2]
  K Bind: 0.074 µM
[4]
  ED50: 1600 nM

## NC1CCc2c(cc(O)c(O)c2Cl)C1 (stereo not drawn)
[1]
  K Bind: 0.47 µM
[2]
  K Bind: 0.84 µM
[3]
  ED50: inactive

## CCCN(CCC)C1CCc2cc(O)c(Cl)cc2C1 (stereo not drawn)
[1]
  K Bind: 0.9 µM
[2]
  K Bind: 8.23 µM
[3]
  ED50: inactive

## CN(C)C1CCc2c(ccc(O)c2Cl)C1 (stereo not drawn)
[1]
  K Bind: 3.5 µM
[2]
  K Bind: 5.95 µM

## CCCN(CCC)C1CCc2cc(Cl)c(O)c(Cl)c2C1 (stereo not drawn)
[1]
  K Bind: 10.4 µM
[2]
  K Bind: > 10 µM
[3]
  ED50: inactive

## NC1CCc2cc(O)c(O)c(F)c2C1 (stereo not drawn)
[1]
  K Bind: 1.27 µM
[2]
  K Bind: 0.062 µM
[4]
  ED50: 2200 nM

## CN(C)C1CCc2cc(Cl)c(O)c(Cl)c2C1 (stereo not drawn)
[5]
  inhibition: 29%
[2]
  K Bind: > 20 µM

## NC1CCc2cc(O)c(O)cc2C1 (stereo not drawn)
[1]
  K Bind: 0.21 µM
[2]
  K Bind: 0.07 µM
[4]
  ED50: 2700 nM

## CCCN(CCC)C1CCc2c(ccc(O)c2Cl)C1 (stereo not drawn)
[1]
  K Bind: 0.85 µM
[2]
  K Bind: 2.25 µM

## CCCN(CCC)CC1CCc2cc(F)c(O)cc2C1 (stereo not drawn)
[1]
  K Bind: 14.1 µM
[2]
  K Bind: > 50 µM

## NC1CCc2cc(Cl)c(O)cc2C1 (stereo not drawn)
[1]
  K Bind: 1.05 µM
[2]
  K Bind: 1.44 µM
[3]
  ED50: inactive
Oryctolagus cuniculus [6]
  ED50: inactive

## CCCN(CCC)C1CCc2cc(O)c(O)c(Cl)c2C1 (stereo not drawn)
[1]
  K Bind: 0.24 µM
[2]
  K Bind: 0.62 µM

## NC1CCc2cc(O)c(O)c(Cl)c2C1 (stereo not drawn)
[1]
  K Bind: 3.16 µM
[2]
  K Bind: 0.043 µM
[4]
  ED50: 1400 nM
Oryctolagus cuniculus [7]
  EC50: 536000 nM

## CCCN(CCc1ccc(O)cc1)C1CCc2cc(O)c(O)c(Cl)c2C1 (stereo not drawn)
[1]
  K Bind: 0.033 µM
[2]
  K Bind: 0.27 µM
